Values joined by “and” are separate entries in the source; they are usually repeats but may differ in a detail not shown here. Equal entries are not always repeated. “Also recorded” adds a separate entry of the source. Where two headings read alike, the source gives them in different places.
Tests used:
ear = test: Skin; type: in vivo, B6C3F1 mice; conditions: 28 days
Summary of the method: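 Mice were dosed daily on both ears (25 μl/ear; acetone vehicle or 1.25, 2.5, 5% w/v) for 28 days. Half an ear pinna or the caudate liver lobe was homogenized in Buffer RLT, and total RNA was column-isolated with DNase treatment. TaqMan qPCR gave relative fold change (2−ΔΔCT) versus vehicle controls, normalized to β-actin. Liver used 4–5 mice/group, one-way ANOVA/Dunnett or Kruskal-Wallis/Dunn.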

B6C3F1 mice = test: Histopathology; type: in vivo; conditions: for Liver: bile, increased, hepatocyte, minimal (incidence) / Liver: hypertrophy, hepatocyte, marked (incidence) / Liver: infiltrate, mononuclear cell, mild (incidence) / Liver: infiltrate, mononuclear cell, minimal (incidence) / Liver: necrosis, mild (incidence) / Liver: necrosis, minimal (incidence) / Liver: pigment macrophage, minimal (incidence) / Spleen: decreased cellularity, lymphocyte, mild (incidence): mice affected of 5
Summary of the method: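 Female B6C3F1 mice (5/group) received 25 μl/ear of acetone vehicle or 1.25–5% w/v test compound daily on both ears for 28 days, with necropsy about 24 h later. Liver, half spleen, half ear pinna and right kidney were fixed in 10% formalin, paraffin-embedded, cut at 5 μm and H&E-stained. A veterinary pathologist scored them per STP guideline, grades 1 (minimal) to 5 (severe).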

IgM response to SRBC = test: Spleen IgM response to SRBC; type: in vivo, B6C3F1 mice; conditions: 10 days
Summary of the method: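 B6C3F1 mice, 5/group, dosed topically on dorsal surface of each ear (25 μl/ear) with acetone vehicle or test compound at 0.625, 1.25, 2.5% w/v once daily for 10 consecutive days. SRBC 7.5 × 10^7 i.v. given 4 days before CO2 euthanasia. Spleen cells plated at 1:30 and 1:120 in agar/DEAE-dextran with SRBC and guinea pig complement, 3 h at 37 °C. Plaques counted per 10^6 cells and per spleen. Mean ± SE.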

[1] = 28 days of 20 mg/kg/d oral gavage, female mice; ref Narizzano et al., 2021; cited from earlier work
[2] = female rats, 14-days of 10 mg/kg/day oral exposure; ref Butenhoff et al., 2009; cited from earlier work
spleen = test: Spleen gene expression; type: in vivo, B6C3F1 mice; conditions: PFHxS dermal, 28 days
Summary of the method: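 Spleens came from female B6C3F1 mice given acetone vehicle or test compound (1.25–5% w/v, 25 μl/ear, both ears) daily for 28 days and necropsied about 24 h after the last dose. Gene expression was measured by qPCR and expressed as mean fold change relative to vehicle, with 5 mice/group. Significance used one-way ANOVA with Dunnett's or Kruskal-Wallis with Dunn's post-test.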

NK cell function = test: NK assay; type: in vivo, mice; conditions: any effector to target ratios
dLN cells = test: Draining lymph node; type: in vivo, B6C3F1 mice; conditions: 28 days
Summary of the method: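 Female B6C3F1 mice (5/group) received 25 μl/ear of acetone vehicle or 1.25, 2.5 or 5% w/v test compound on the dorsal surface of each ear, once daily for 28 days. They were euthanized about 24 h later. Single-cell suspensions were made from both auricular dLNs, half a spleen or one ear pinna. Cells were Fc-blocked (anti-CD16/32), stained with surface antibody cocktails and acquired on an LSR II, with FMO gating controls.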

[3] = 14-days of 3 mg/kg/day oral exposure; ref Chang et al., 2018; cited from earlier work

O=S(=O)(O)C(F)(F)C(F)(F)C(F)(F)C(F)(F)C(F)(F)C(F)(F)F [PFHxS, Perfluorohexane sulfonic acid]
Skin Serpine1 gene expression, fold increase (ear; 1.25% PFHxS): 3 fold | Skin Il-1β gene expression (ear; 1.25-5% PFHxS): no significant changes | Skin Pparα gene expression (ear; 1.25-5% PFHxS): no change | Skin barrier gene Flg2 expression (ear; 1.25-5% PFHxS): No changes | Skin barrier gene Itgbl1 expression (ear; 1.25-5% PFHxS): No changes | Skin barrier gene Krt10 expression (ear; 1.25-5% PFHxS): No changes | Skin barrier gene Krt14 expression (ear; 1.25-5% PFHxS): No changes | Skin Serpine1 gene expression, fold increase (ear; 2.5% PFHxS): 4 fold | Skin barrier gene Lor expression (ear; 2.5%, 5% PFHxS): Increases | Skin Cxcl1 gene expression, fold increase (ear; 5% PFHxS): 5 fold | Skin Il-6 gene expression, fold increase (ear; 5% PFHxS): 2 fold | Skin Pparγ gene expression (ear; 5% PFHxS): decrease | Skin Pparδ gene expression (ear; 5% PFHxS): increase | Skin S100a8 gene expression, fold increase (ear; 5% PFHxS): 9 fold | Skin Serpine1 gene expression, fold increase (ear; 5% PFHxS): 4 fold | Skin Tslp gene expression, fold increase (ear; 5% PFHxS): 33 fold | Skin barrier gene Flg expression (ear; 5% PFHxS): Increases | Liver: bile, increased, hepatocyte, minimal (incidence) (B6C3F1 mice; 1.25% PFHxS, 28 days): 5/5 and 5 | Liver: hypertrophy, hepatocyte, marked (incidence) (B6C3F1 mice; 1.25% PFHxS, 28 days): 5 | Liver: infiltrate, mononuclear cell, mild (incidence) (B6C3F1 mice; 1.25% PFHxS, 28 days): 1/5 and 1 | Liver: infiltrate, mononuclear cell, minimal (incidence) (B6C3F1 mice; 1.25% PFHxS, 28 days): 2/5 and 2 | Liver: necrosis, mild (incidence) (B6C3F1 mice; 1.25% PFHxS, 28 days): 2/5 and 2 | Liver: necrosis, minimal (incidence) (B6C3F1 mice; 1.25% PFHxS, 28 days): 3/5 and 3 | Liver: pigment macrophage, minimal (incidence) (B6C3F1 mice; 1.25% PFHxS, 28 days): 4/5 and 4 | Spleen: decreased cellularity, lymphocyte, mild (incidence) (B6C3F1 mice; 1.25% PFHxS, 28 days): 2/5 and 2 | Liver: bile, increased, hepatocyte, minimal (incidence) (B6C3F1 mice; 2.5% PFHxS, 28 days): 5/5 and 5 | Liver: hypertrophy, hepatocyte, marked (incidence) (B6C3F1 mice; 2.5% PFHxS, 28 days): 5 | Liver: infiltrate, mononuclear cell, mild (incidence) (B6C3F1 mice; 2.5% PFHxS, 28 days): 0 | Liver: infiltrate, mononuclear cell, minimal (incidence) (B6C3F1 mice; 2.5% PFHxS, 28 days): 2/5 and 2 | Liver: necrosis, mild (incidence) (B6C3F1 mice; 2.5% PFHxS, 28 days): 1/5 and 1 | Liver: necrosis, minimal (incidence) (B6C3F1 mice; 2.5% PFHxS, 28 days): 4/5 and 4 | Liver: pigment macrophage, minimal (incidence) (B6C3F1 mice; 2.5% PFHxS, 28 days): 5/5 and 5 | Spleen: decreased cellularity, lymphocyte, mild (incidence) (B6C3F1 mice; 2.5% PFHxS, 28 days): 4/5 and 4 | Liver: bile, increased, hepatocyte, minimal (incidence) (B6C3F1 mice; 5% PFHxS, 28 days): 5/5 and 5 | Liver: hypertrophy, hepatocyte, marked (incidence) (B6C3F1 mice; 5% PFHxS, 28 days): 5 | Liver: infiltrate, mononuclear cell, mild (incidence) (B6C3F1 mice; 5% PFHxS, 28 days): 0 | Liver: infiltrate, mononuclear cell, minimal (incidence) (B6C3F1 mice; 5% PFHxS, 28 days): 1/5 and 1 | Liver: necrosis, mild (incidence) (B6C3F1 mice; 5% PFHxS, 28 days): 1/5 and 1 | Liver: necrosis, minimal (incidence) (B6C3F1 mice; 5% PFHxS, 28 days): 4/5 and 4 | Liver: pigment macrophage, minimal (incidence) (B6C3F1 mice; 5% PFHxS, 28 days): 4/5 and 4 | Spleen: decreased cellularity, lymphocyte, mild (incidence) (B6C3F1 mice; 5% PFHxS, 28 days): 5/5 and 5 | Skin irritation at the site of application (B6C3F1 mice; PFHxS dermal exposure): no skin irritation | Skin histopathology at the dosing site (B6C3F1 mice; PFHxS dermal, 28 days): No microscopic abnormalities; also recorded: no histopathological changes | Decrease in specific IgM activity against SRBC (PFC/10^6 cells) vs vehicle (IgM response to SRBC; 1.25% PFHxS dermal): 50.7% | Decrease in total IgM activity against SRBC (PFC/spleen) vs vehicle (IgM response to SRBC; 1.25% PFHxS dermal): 57.9% | Decrease in specific IgM activity against SRBC (PFC/10^6 cells) vs vehicle (IgM response to SRBC; 2.5% PFHxS dermal): 49.9% | Decrease in total IgM activity against SRBC (PFC/spleen) vs vehicle (IgM response to SRBC; 2.5% PFHxS dermal): 60.3% | Serum level [1]: 35000 ng/mL | Serum concentration [2]: 42000 ng/mL | Spleen Abcg1 gene expression (spleen): increased | Spleen Chac1 gene expression (spleen): increased | Spleen Crim1 gene expression (spleen): increased | Spleen Ctse gene expression (spleen): decrease | Spleen Fbxo38 gene expression (spleen): increased | Spleen Id1 gene expression (spleen): increased | Spleen Il-10 gene expression (spleen): increased | Spleen Tlr5 gene expression (spleen): increased | Spleen Tlr6 gene expression (spleen): increased | Spleen Tlr7 gene expression (spleen): increased | Spleen Tlr8 gene expression (spleen): increased | NK cell function (NK cell function): No significant decreases | dLN CD4+ T cell number (dLN cells; 1.25%, 2.5%, and 5% PFHxS): significant decrease | dLN CD8+ T cell frequency (dLN cells; 2.5%, 5% PFHxS): increase | dLN eosinophil frequency and number (dLN cells; 2.5%, 5% PFHxS): increase | dLN mean fluorescence intensity of CD86 on B cells (dLN cells; 5% PFHxS): increase | dLN mean fluorescence intensity of MHCII on B cells (dLN cells; 5% PFHxS): increase | dLN total DC number (dLN cells; 5% PFHxS): increase | Serum concentration [3]: 180000 ng/mL
